For data set [1], the system named is Nucleoside diphosphate kinase B (Homo sapiens), P22392 [F60A]. The data set can be described thus: Binding affinity to N-terminal NT-647-NHS labeled NM23-H2 F60A mutant (unknown origin) up to 50 uM by SPR analysis.
Data set [2] deals with SiHa. The data set is described as follows: Antitumor activity against human SiHa cells xenografted in BALB/C nude mouse assessed as tumor growth inhibition at 2.5 mg/kg, ip administered daily after 3 weeks relative to control. The format is functional. Conditions: 504 h, read-out: TGI.
Data set [3] concerns the target T1, Nucleoside diphosphate kinase B (Homo sapiens, UniProt P22392). The data set is described as follows: Binding affinity to NM23-H2 (unknown origin) by SPR analysis.
The target of data set [4] is Nucleoside diphosphate kinase B (Homo sapiens, UniProt P22392, H118F). The data set can be described thus: Binding affinity to N-terminal NT-647-NHS labeled NM23-H2 H118F mutant (unknown origin) after 30 mins by MST analysis.
Data set [5] in a line: Binding affinity to biotin-labeled 18-mer duplex DNA hairpin (unknown origin) at 40 uM after 30 mins by SPR analysis.
In data set [6] the test system is SiHa. The data set is described as follows: Effect on NM23-H2 mRNA level in human SiHa cells up to 2 uM after 9 hrs by RT-PCR analysis. The data set is classed as functional, cell-based. A digest of the protocol: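 SiHa cells treated with 0, 0.5, 1.0 or 2.0 μM for 9 h. TRIzol RNA (1.5 μg) reverse-transcribed with M-MLV and oligo(dT) for 1 h at 42 °C. Semiquantitative PCR run for 30 cycles (58 °C annealing) and products resolved on 1.5% agarose. Band intensity normalized to β-actin, with untreated sample set at 100%; three repeats.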

Data set [7] deals with T1, Nucleoside diphosphate kinase B. The data set is described as follows: Binding affinity to NM23-H2 in human SiHa cells assessed as disruption of protein interaction with c-myc G-quadruplex DNA by measuring decrease in c-MYC mRNA level after 9 hrs by RT-PCR analysis. The format is cell-based. An outline of the steps:
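SiHa cells treated at 0, 0.5, 1.0, 2.0 μM for 9 h; TRIzol RNA, 1.5 μg reverse-transcribed with oligo(dT); semiquantitative PCR, 30 cycles, 58 °C annealing; bands normalized to β-actin, untreated 100%; three repeats.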

Data set [8] relates to SiHa. The data set is described as follows: Cell cycle arrest in human SiHa cells assessed as accumulation at S phase at 2 uM after 3 hrs by propidium iodide staining based flow cytometry (reference value: 13%). The format is functional. A digest of the protocol: (§1)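 SiHa cells (2.0 × 10^5 per well) plated 24 h, then exposed to 2 μM compound or left untreated for 3, 6, 9, 12, 24, 36 or 48 h. Cells washed in PBS, fixed overnight in ice-cold 70% ethanol, treated with 20 μg/mL RNase A for 30 min at 37 °C, stained with PI, and read by flow cytometry at 488 nm. Phase percentages compared with untreated control; at least three experiments.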

Data set [9] in a line: Cell cycle arrest in mouse primary mesangial cells at 2 uM after 9 to 48 hrs by propidium iodide staining based flow cytometry method.
Data set [10] has as its system SiHa. The data set can be described thus: Induction of apoptosis in human SiHa cells assessed as late apoptotic cells at 1 uM after 48 hrs by Annexin V-FITC/propidium iodide based flow cytometric analysis (reference value: 0.7 %). The data set is classed as functional.
Data set [11] has as its system SiHa. The data set is described as follows: Induction of apoptosis in human SiHa cells assessed as increase in cleaved caspase-3 level after 48 hrs by Western blot analysis. The data set is classed as functional, cell-based. A digest of the protocol:
(§2)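 SiHa cells treated with 0, 0.5, 1.0 or 2.0 μM for 48 h and lysed for total protein. Caspase-3, cleaved caspase-3, PARP and cleaved PARP detected by Western blot (30 μg protein, 10% SDS-PAGE, HRP chemiluminescence). Bands quantified by densitometry; at least three experiments.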

Data set [12] relates to SiHa. The data set can be described thus: Induction of apoptosis in human SiHa cells assessed as increase in cleaved PARP level after 48 hrs by Western blot analysis. The format is functional, cell-based. A digest of the protocol:
as §2

Data set [13] has as its system SiHa. The data set is described as follows: Down regulation of CDK4 expression in human SiHa cells at 0.5 to 2 uM after 24 to 48 hrs by Western blot analysis. The data set is classed as functional, cell-based. An outline of the steps: (§3)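 SiHa cells (2.0 × 10^5) treated with compound at various concentrations for 24 or 48 h, then lysed at 4 °C. Protein measured by BCA; 30 μg run on 10% SDS-PAGE and transferred to nitrocellulose. Membranes blocked in 5% milk, probed with primary antibodies overnight at 4 °C, then HRP secondary for 2 h, and detected by chemiluminescence. Bands quantified by densitometry; at least three experiments.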

In data set [14] the test system is SiHa. The data set is described as follows: Down regulation of CDK6 expression in human SiHa cells at 0.5 to 2 uM after 24 to 48 hrs by Western blot analysis. The format is functional, cell-based. An outline of the steps:
as §3

Data set [15] deals with SiHa. The data set can be described thus: Cell cycle arrest in human SiHa cells assessed as accumulation at G2/M phase at 2 uM after 6 hrs by propidium iodide staining based flow cytometry (reference value: 39 %). The format is functional. An outline of the steps: as §1
The test system of data set [16] is SiHa. The data set is described as follows: Cell cycle arrest in human SiHa cells assessed as accumulation at G0/G1 phase at 2 uM after 9 hrs by propidium iodide staining based flow cytometry (reference value: 48 %). The data set is classed as functional. An outline of the steps:
(§4)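 SiHa cells plated 24 h, treated at 2 μM for 3–48 h; fixed in ice-cold 70% ethanol overnight, RNase A 20 μg/mL 37 °C 30 min, PI-stained, flow cytometry at 488 nm; phase percentages quantified; at least three experiments.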

For data set [17], the system named is SiHa. The data set is described as follows: Cell cycle arrest in human SiHa cells assessed as accumulation at G0/G1 phase at 2 uM after 24 hrs by propidium iodide staining based flow cytometry (reference value: 48 %). The format is functional. A digest of the protocol: as §4
The test system of data set [18] is SiHa. The data set can be described thus: Cell cycle arrest in human SiHa cells assessed as accumulation at G0/G1 phase at 2 uM after 48 hrs by propidium iodide staining based flow cytometry (reference value: 48 %). The format is functional. An outline of the steps:
as §4

Data set [19] concerns SiHa. The data set is described as follows: Antiproliferative activity against human SiHa cells up to 100 hrs by real-time cellular activity assay. The format is functional, cell-based. An outline of the steps:
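Impedance-based real-time cell analysis at 37 °C, 5% CO2: 100 μL of 20 000 cells/mL added over medium background, settled 20 min, dosed after 24 h; read every 2 min for 2 h, then every 15 min to end; three repeats.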

Data set [20] has as its system SiHa. The data set is described as follows: Antitumor activity against human SiHa cells xenografted in BALB/C nude mouse assessed as tumor growth inhibition at 2.5 to 5 mg/kg, ip administered daily. The data set is classed as functional, organism-based. The conditions noted are these: TDE = time-dependent effect. An outline of the steps:
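SiHa cells implanted in the right armpit of BALB/C-nu/nu mice. At a tumour size of about 50 mm3, mice were randomised (n = 8/group) to vehicle, 2.5 or 5.0 mg/kg compound, or doxorubicin 1.0 mg/kg, given ip daily for 3 weeks. Tumour volume was followed, then tumours were excised and weighed and body weight recorded. Mean ± SEM, t test against vehicle.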

For the next data set, the system named is Mus musculus. The data set is described as follows: Toxicity in BALB/C nude mouse xenografted with human SiHa cells assessed as change in body weight at 2.5 to 5 mg/kg, ip administered daily after 3 weeks. The format is organism-based. Conditions: in vivo, 504 h. A digest of the protocol: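 SiHa cells implanted in the right armpit of BALB/c nu/nu mice. At approximately 50 mm3, mice randomized (n = 8/group) to vehicle, compound 2.5 or 5.0 mg/kg, or doxorubicin 1.0 mg/kg, given ip daily for 3 weeks. Body weight and signs of pain, distress or discomfort monitored; tumors excised and weighed. Data given as mean ± SEM, t test against vehicle.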

Data set [21] concerns SiHa. The data set is described as follows: Antitumor activity against human SiHa cells xenografted in BALB/C nude mouse assessed as tumor weight at 5 mg/kg, ip administered daily after 3 weeks (reference value: 511.6 mg). The data set is classed as functional.

Consider 1 compound from ChEMBL document CHEMBL4017489, “Design, Synthesis, and Evaluation of New Selective NM23-H2 Binders as c-MYC Transcription Inhibitors via Disruption of the NM23-H2/G-Quadruplex Interaction” (J Med Chem, 2017).

The source made the active and inactive calls. The calls are words filed in the database; no cut-off is given here.

T1 sequence (P22392 whole entry): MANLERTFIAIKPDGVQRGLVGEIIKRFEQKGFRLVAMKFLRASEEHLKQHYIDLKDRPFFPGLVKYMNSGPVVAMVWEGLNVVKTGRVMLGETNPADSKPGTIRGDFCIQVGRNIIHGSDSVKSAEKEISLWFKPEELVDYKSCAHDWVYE
Sequence of Nucleoside diphosphate kinase B (Homo sapiens, UniProt P22392, H118F) (P22392 whole entry H118F): as the sequence (P22392 whole entry) above, with H118F counted along it
Sequence of Nucleoside diphosphate kinase B (Homo sapiens), P22392 [F60A] (P22392 whole entry F60A): as the sequence (P22392 whole entry) above, with F60A counted along it

`CN(C)CCCNc1cc2nc3n(c(=O)c2cc1F)CC/C3=C\c1ccc(OCc2ccccc2)cc1O`: the outcome (in [1]; in [5]; in the data set on SiHa [6]) was inactive. Besides, the inhibition in vivo at 2.5 mg/kg in the data set with SiHa [2] was found to be 48%. Also, the Kd was found to be 3.1 µM in data set [3] and 7.7 µM in data set [4]. Besides, the Activity entry was “Dose-dependent effect” in [7]; 11% in the data set on SiHa [8]; “Non-Toxic” in data set [9]; 10.6% with SiHa [10]; “Dose-dependent effect” in the data set with SiHa [11]; “Dose-dependent effect” with SiHa [12]. For the same compound, the Activity in the data set with SiHa [15] is 26%; with SiHa [16] it was 67%; with SiHa [17], 22%; in the data set on SiHa [18], 0%; with SiHa [19] it was “Dose-dependent effect”; in the data set with Mus musculus it was “Non-Toxic”. For the same compound, the Activity with SiHa [21] amounted to 180.1 mg. Moreover, the outcome with SiHa [13] and with SiHa [14] was Active. Moreover, the TGI result with SiHa [20] is “Tde”.
